Assay results as given in ChEMBL document CHEMBL1132228, “Unique analogues of anandamide: arachidonyl ethers and carbamates and norarachidonyl carbamates and ureas” (J Med Chem, 1999).

Key:
Cannabinoid receptor 1 [1] = target: T1, Cannabinoid receptor 1 (Rattus norvegicus, UniProt P20272); assay: The compound was tested for Ki value against rat whole brain P2 membrane preparation in presence of enzyme inhibitor PMSF.
Procedure, shortened: (§1)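 Rat whole-brain P2 membranes (100-150 µg protein) incubated 1 h at 30 °C with 1 nM [3H]CP-55,940 and analogue at 1 nM-10 µM, with or without PMSF (50 µM). Buffer: 50 mM Tris-HCl, 1 mM EDTA, 3 mM MgCl2, 5 mg/mL BSA; ethanol ≤0.4%. Nonspecific binding with 1 µM CP-55,940. Stopped with ice-cold buffer, then rapid filtration on PEI-treated filters. Triplicates; 3-6 experiments; mean ± SE.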

Mus musculus [2] = assay: The compound tested in vivo for antinociception as measured by tail flick response(TF); type: functional
Procedure, shortened: (§2)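 Mice dosed iv by tail vein in ethanol:emulphor:saline 1:1:18. Tail flick to heat measured at 4 min, with 2-4 s baseline and 10 s cut-off, expressed as %MPE. Same mice then placed in photocell cages; beam breaks counted over 10 min and expressed as % of control. 6 mice/dose. ED50 from probit versus log dose by least-squares regression.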

Mus musculus [3] = assay: The compound tested in vivo for inhibition of spontaneous activity(SA); type: functional; procedure, shortened: as §2
Mus musculus [4] = assay: The compound tested in vivo for hypothermia as changes in rectal temperature (RT); type: functional
Procedure, shortened: (§3)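 Separate mice dosed iv by tail vein in ethanol:emulphor:saline 1:1:18. Rectal temperature taken by thermistor probe before and 4 min after injection; the change was recorded. Mice then placed on a 5.5-cm ring 16 cm high; time motionless over 5 min was taken as % of 300 s. Immobility ED50 from probit-log dose regression.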

Cannabinoid receptor 1 [5] = target: T1, Cannabinoid receptor 1; assay: The compound was tested for Ki value against rat whole brain P2 membrane preparation in absence of enzyme inhibitor PMSF; procedure, shortened: as §1
Mus musculus [6] = assay: The compound tested in vivo for ring immobility (RI); type: functional; procedure, shortened: as §3
Mus musculus [7] = assay: The compound tested in vivo for ring immobility (RI)a; type: functional; procedure, shortened: as §3
Mus musculus [8] = assay: The compound tested in vivo for antinociception as measured by tail flick response(TF) activity at 30 mg/kg; type: functional; procedure, shortened: as §2
Mus musculus [9] = assay: The compound tested in vivo for inhibition of spontaneous activity(SA)at 30 mg/kg; type: functional; parameters: scale not given: the % may be the effect or the level left; procedure, shortened: as §2

T1 sequence (P20272 whole entry): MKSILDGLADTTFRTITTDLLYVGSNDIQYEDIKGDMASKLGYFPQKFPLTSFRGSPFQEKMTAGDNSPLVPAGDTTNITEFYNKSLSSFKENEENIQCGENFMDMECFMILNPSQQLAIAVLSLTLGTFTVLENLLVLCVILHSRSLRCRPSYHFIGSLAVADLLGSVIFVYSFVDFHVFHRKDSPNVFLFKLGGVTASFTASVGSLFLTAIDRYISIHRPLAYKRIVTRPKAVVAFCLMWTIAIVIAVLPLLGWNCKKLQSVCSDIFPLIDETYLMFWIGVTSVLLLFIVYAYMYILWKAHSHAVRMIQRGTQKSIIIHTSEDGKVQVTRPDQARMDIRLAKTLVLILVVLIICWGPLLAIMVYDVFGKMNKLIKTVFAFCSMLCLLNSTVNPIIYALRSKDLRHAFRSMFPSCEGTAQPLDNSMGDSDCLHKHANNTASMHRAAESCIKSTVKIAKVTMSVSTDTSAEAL

`C#CCOCCCC/C=C\C/C=C\C/C=C\C/C=C\CCCCC` was tested, and the Ki (Cannabinoid receptor 1 [1]) was 1.58 µM.

`CCCCC/C=C\C/C=C\C/C=C\C/C=C\CCCCOCCC` was tested, and the Ki (Cannabinoid receptor 1 [1]) was 1.08 µM.

For `CCCCC/C=C\C/C=C\C/C=C\C/C=C\CCCCOCC`, the Ki (Cannabinoid receptor 1 [1]) was 2.2 µM.

`CCCCC/C=C\C/C=C\C/C=C\C/C=C\CCCCOCCO` showed a Ki (Cannabinoid receptor 1 [1]) of 0.797 µM.

`CCCCC/C=C\C/C=C\C/C=C\C/C=C\CCCNC(=O)NCCC` was tested, and the ED50 (Mus musculus [2]) was 8.9 mg/kg, the ED50 (Mus musculus [3]) was 7.2 mg/kg and the ED50 (Mus musculus [4]) was 3.4 mg/kg. It also gave a Ki (Cannabinoid receptor 1 [5]) of 0.17 µM, a Ki (Cannabinoid receptor 1 [1]) of 0.091 µM and an ED50 (Mus musculus [6]) of 5.4 mg/kg.

For `CCCCC/C=C\C/C=C\C/C=C\C/C=C\CCCCOC(=O)NC(C)C`, the Ki (Cannabinoid receptor 1 [1]) was 0.995 µM.

`CCCCC/C=C\C/C=C\C/C=C\C/C=C\CCCCOCC1CC1` showed a Ki (Cannabinoid receptor 1 [1]) of 0.578 µM.

In the case of `CCCCC/C=C\C/C=C\C/C=C\C/C=C\CCCNC(=O)NCCO`, the ED50 (Mus musculus [2]) is reported as 4 mg/kg, the ED50 (Mus musculus [3]) is reported as 3.1 mg/kg and the ED50 (Mus musculus [4]) is reported as 2.6 mg/kg. It also gave a Ki (Cannabinoid receptor 1 [1]) of 0.347 µM and an ED50 (Mus musculus [6]) of 3.9 mg/kg.

In the case of `CCCCC/C=C\C/C=C\C/C=C\C/C=C\CCCNC(=O)NCCF`, the ED50 (Mus musculus [2]) is reported as 6.4 mg/kg, the ED50 (Mus musculus [7]) is reported as 4.48 mg/kg and the ED50 (Mus musculus [3]) is reported as 3.5 mg/kg. The ED50 (Mus musculus [4]) was 0.85 mg/kg, the Ki (Cannabinoid receptor 1 [5]) was 0.052 µM and the Ki (Cannabinoid receptor 1 [1]) was 0.055 µM.

`CCCCC/C=C\C/C=C\C/C=C\C/C=C\CCCC(=O)NCCO` [ANANDAMIDE] was tested, and the ED50 (Mus musculus [2]) was 6.2 mg/kg.

Compound `CCCCC/C=C\C/C=C\C/C=C\C/C=C\CCCNC(=O)NCC` has an ED50 (Mus musculus [2]) of 3.3 mg/kg, an ED50 (Mus musculus [3]) of 2.8 mg/kg and an ED50 (Mus musculus [4]) of 16.2 mg/kg. The Ki (Cannabinoid receptor 1 [1]) was 0.156 µM and the ED50 (Mus musculus [6]) was 19.9 mg/kg.

Compound `CCCCC/C=C\C/C=C\C/C=C\C/C=C\CCCNC(=O)NCCOC` has an Activity (Mus musculus [8]) of 32%, an Activity (Mus musculus [9]) of 69% and a Ki (Cannabinoid receptor 1 [1]) of 0.746 µM. The ED50 (Mus musculus [6]) was 3 mg/kg.

`CCCCC/C=C\C/C=C\C/C=C\C/C=C\CCCCOCC(C)C` was tested, and the Ki (Cannabinoid receptor 1 [1]) was 2.48 µM.

Compound `CCCCC/C=C\C/C=C\C/C=C\C/C=C\CCCNC(=O)NC` has an ED50 (Mus musculus [2]) of 12.3 mg/kg, an ED50 (Mus musculus [3]) of 9.9 mg/kg and an ED50 (Mus musculus [4]) of 2.2 mg/kg. It also gave a Ki (Cannabinoid receptor 1 [1]) of 0.436 µM and an ED50 (Mus musculus [6]) of 4.51 mg/kg.

Compound `CCCCC/C=C\C/C=C\C/C=C\C/C=C\CCCCOC(C)CC` (stereo not given) has a Ki (Cannabinoid receptor 1 [1]) of 1.31 µM.

In the case of `CCCCC/C=C\C/C=C\C/C=C\C/C=C\CCCNC(=O)NCC(C)C`, the Activity (Mus musculus [8]) is reported as 26%, the Activity (Mus musculus [9]) is reported as 59% and the Ki (Cannabinoid receptor 1 [1]) is reported as 0.335 µM.

Work on `CCCCC/C=C\C/C=C\C/C=C\C/C=C\CCCCOC(C)C` yielded a Ki (Cannabinoid receptor 1 [1]) of 0.871 µM.

Work on `CCCCC/C=C\C/C=C\C/C=C\C/C=C\CCCCOCCF` yielded a Ki (Cannabinoid receptor 1 [1]) of 0.885 µM.

For `CCCCC/C=C\C/C=C\C/C=C\C/C=C\CCCNC(=O)NC(C)C`, the ED50 (Mus musculus [2]) was 2.4 mg/kg, the ED50 (Mus musculus [3]) was 5.8 mg/kg and the ED50 (Mus musculus [4]) was 1.28 mg/kg. It also gave a Ki (Cannabinoid receptor 1 [5]) of 0.204 µM, a Ki (Cannabinoid receptor 1 [1]) of 0.131 µM and an ED50 (Mus musculus [6]) of 38 mg/kg.

`CCCCC/C=C\C/C=C\C/C=C\C/C=C\CCCNC(=O)OCCF` was tested, and the Activity (Mus musculus [8]) was 20%, the Activity (Mus musculus [9]) was 18% and the Ki (Cannabinoid receptor 1 [1]) was 0.331 µM.

`CCCCC/C=C\C/C=C\C/C=C\C/C=C\CCCNC(=O)OC(C)C` showed an Activity (Mus musculus [8]) of 3%, an Activity (Mus musculus [9]) of 35% and a Ki (Cannabinoid receptor 1 [1]) of 1.23 µM.

Compound `CCCCC/C=C\C/C=C\C/C=C\C/C=C\CCCCOC(=O)NCC` has a Ki (Cannabinoid receptor 1 [1]) of 2.2 µM.

Work on `C=CCOCCCC/C=C\C/C=C\C/C=C\C/C=C\CCCCC` yielded a Ki (Cannabinoid receptor 1 [1]) of 1.17 µM.

Compound `CCCCC/C=C\C/C=C\C/C=C\C/C=C\CCCNC(=O)OCC` has an Activity (Mus musculus [8]) of 5%, an Activity (Mus musculus [9]) of 36% and a Ki (Cannabinoid receptor 1 [1]) of 0.218 µM.

Compound `CCCCC/C=C\C/C=C\C/C=C\C/C=C\CCCCOC` has a Ki (Cannabinoid receptor 1 [1]) of 4.26 µM.

In the case of `CCCCC/C=C\C/C=C\C/C=C\C/C=C\CCCCOC(=O)NCCC`, the Ki (Cannabinoid receptor 1 [1]) is reported as 0.471 µM.

For `CCCCC/C=C\C/C=C\C/C=C\C/C=C\CCCCOCCCC`, the Ki (Cannabinoid receptor 1 [1]) was 1.71 µM.
